In ChEMBL document CHEMBL4017491, “Phthalazino[1,2-b]quinazolinones as p53 Activators: Cell Cycle Arrest, Apoptotic Response and Bak-Bcl-xl Complex Reorganization in Bladder Cancer Cells” (J Med Chem, 2017):
Activity calls are given as the source filed them. The rule behind the calls is not given here.

Legend:
HeLa = experiment: Antiproliferative activity against human HeLa cells by MTT assay; assay type: functional, cell-based
Outline: (§1)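 Cell lines cultured in RPMI 1640 with 10% FBS. Viability read by MTT (5 mg/mL, 4 h at 37 °C), with formazan dissolved in DMSO and absorbance taken at 490 nm. Viability (%) = A490 treated / A490 control × 100. IC50 taken from dose-response curves, from three independent experiments each run in triplicate.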

T-24 [1] = experiment: Antiproliferative activity against human T24 cells by MTT assay; assay type: functional, cell-based; outline: as §1
MGC-803 = experiment: Antiproliferative activity against human MGC803 cells by MTT assay; assay type: functional, cell-based; outline: as §1
HepG2 [2] = experiment: Antiproliferative activity against human HepG2 cells by MTT assay; assay type: functional, cell-based; outline: as §1
NCI-H460 = experiment: Antiproliferative activity against human NCI-H460 cells by MTT assay; assay type: functional, cell-based; outline: as §1
HepG2 [3] = experiment: Antitumor activity against human HepG2 cells xenografted in BALB/C nude mouse assessed as tumor growth inhibition at 6 mg/kg, ip administered every 2 days for 16 days relative to control; assay type: functional; details: read-out: TGI
Outline: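 Male BALB/C nude mice, 6 weeks old, given subcutaneous flank injection of 5 × 10^6 HepG2 cells; tumors of 80−200 mm3 randomized, n = 6/group. Dosing ip every other day, vehicle 5% DMSO in saline (v/v). Tumor length and width measured three times a week, volume V = lw2/2; growth inhibition expressed versus vehicle group. Body weight also recorded.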

[4] = biological target: Cellular tumor antigen p53 (Homo sapiens) (UniProt P04637); experiment: Activation of p53 in human T24 cells assessed as p53 phosphorylation after 24 hrs by Western blot analysis; assay type: cell-based
Cellular tumor antigen p53 (Homo sapiens), sequence (P04637 whole entry, looked up): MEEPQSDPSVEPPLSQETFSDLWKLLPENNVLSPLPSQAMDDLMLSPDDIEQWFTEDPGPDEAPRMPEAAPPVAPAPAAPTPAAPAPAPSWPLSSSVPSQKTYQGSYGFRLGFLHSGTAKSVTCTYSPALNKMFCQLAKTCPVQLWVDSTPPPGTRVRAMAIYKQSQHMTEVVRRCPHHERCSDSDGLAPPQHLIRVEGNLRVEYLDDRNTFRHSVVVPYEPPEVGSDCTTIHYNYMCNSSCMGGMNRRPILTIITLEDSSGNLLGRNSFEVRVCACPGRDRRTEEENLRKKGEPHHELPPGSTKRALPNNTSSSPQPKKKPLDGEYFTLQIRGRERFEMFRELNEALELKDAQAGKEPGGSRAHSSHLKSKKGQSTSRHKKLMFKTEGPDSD
Outline: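 T24 cells, 3 × 10^5 per well, grown to 85−95% confluence, then exposed to 0−10 μM for 24 h. Whole-cell extracts in sample buffer run on SDS-polyacrylamide gels and transferred to nitrocellulose. Blots probed with primary antibodies and AP-linked anti-rabbit IgG, detected by ECL. Blots stripped and reprobed for β-actin as loading control.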

T-24 [5] = experiment: Effect on p53 expression in human T24 cells up to 10 uM after 24 hrs by Western blot analysis; assay type: functional, cell-based
Outline: (§2)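 T24 cells (3 × 10^5 per well) grown to 85–95% confluence, then exposed 24 h to 0–10 μM. Whole-cell extracts run on SDS-PAGE and blotted to nitrocellulose. Probed with the indicated antibodies and AP-linked anti-rabbit IgG, with ECL detection. Blots stripped and reprobed for β-actin as loading control.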

T-24 [6] = experiment: Effect on p53 protein expression in human T24 cells at 10 uM after 24 hrs by Western blot analysis; assay type: functional, cell-based; outline: as §2
Escherichia coli = experiment: Induction of DNA damage in Escherichia coli pBR322 DNA assessed as effect on mobility rate at 5 uM after 1 hr by DNA relaxation assay
Outline: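 pBR322 plasmid DNA incubated 1 h with compound over 1−10 μM in 5 mM Tris-HCl, 50 mM NaCl, pH 7.2. Samples run on 1.5% agarose gel, stained with 0.5 μg·mL−1 ethidium bromide; conformation and migration rate compared with 1% DMSO plus plasmid (negative control) and ethidium bromide plus plasmid (positive control).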

Compound	IC50 (HeLa)	IC50 (T-24 [1])	IC50 (MGC-803)	IC50 (HepG2 [2])	IC50 (NCI-H460)	inhibition in vivo at 6 mg/kg (HepG2 [3])	Activity [4]	Activity (T-24 [5])	Activity (T-24 [6])	Activity (Escherichia coli)
Cc1ccc2nc3c4ccccc4c(NCCCN4CCOCC4)nn3c(=O)c2c1	24.2 µM	9.78 µM	20.7 µM	24.1 µM	21.6 µM	–	–	–	–	–
Cc1ccc2nc3c4ccccc4c(N4CCN(C)CC4)nn3c(=O)c2c1	85 µM	60.5 µM	34.2 µM	55.2 µM	70.6 µM	–	–	–	–	–
O=c1c2cc(Br)ccc2nc2c3ccccc3c(NCCN3CCCCC3)nn12	2.01 µM	3.81 µM	4.48 µM	4.14 µM	7.85 µM	–	–	–	–	–
O=c1c2cc(Br)ccc2nc2c3ccccc3c(NCCN3CCCC3)nn12	3.71 µM	6.43 µM	4.15 µM	5.21 µM	6.84 µM	–	–	–	–	–
O=c1c2cc(Cl)ccc2nc2c3ccccc3c(NCCCN3CCOCC3)nn12	34.6 µM	8.85 µM	23.1 µM	18.3 µM	19.9 µM	–	–	–	–	–
Cc1ccc2nc3c4ccccc4c(NCCN(C)C)nn3c(=O)c2c1	3.41 µM	2.12 µM	5.65 µM	4.97 µM	5.69 µM	–	–	–	–	–
CN1CCN(c2nn3c(=O)c4cc(Br)ccc4nc3c3ccccc23)CC1	73.5 µM	77 µM	40.4 µM	41.1 µM	43.7 µM	–	–	–	–	–
O=c1c2cc(Br)ccc2nc2c3ccccc3c(NCCN3CCOCC3)nn12	8.8 µM	10.8 µM	9.9 µM	11.3 µM	7.85 µM	–	–	–	–	–
CN(C)CCCNc1nn2c(=O)c3cc(Br)ccc3nc2c2ccccc12	7.13 µM	3.25 µM	3.35 µM	2.2 µM	5.48 µM	–	–	–	–	–
CC(C)N(CCNc1nn2c(=O)c3cc(Br)ccc3nc2c2ccccc12)C(C)C	11.4 µM	12.7 µM	10.6 µM	11.7 µM	13.6 µM	–	–	–	–	–
O=c1c2cc(F)ccc2nc2c3ccccc3c(N3CCOCC3)nn12	> 100 µM	> 100 µM	> 100 µM	> 100 µM	> 100 µM	–	–	–	–	–
CN1CCN(c2nn3c(=O)c4cc(F)ccc4nc3c3ccccc23)CC1	44.9 µM	34.8 µM	26.1 µM	51.9 µM	77.7 µM	–	–	–	–	–
CN(C)CCCNc1nn2c(=O)c3cc(F)ccc3nc2c2ccccc12	22.1 µM	8.9 µM	32.1 µM	10.7 µM	11.2 µM	–	–	–	–	–
O=c1c2ccccc2nc2c3ccccc3c(NCCCN3CCOCC3)nn12	53.8 µM	27.9 µM	14.5 µM	30.5 µM	40.2 µM	–	–	–	–	–
O=c1c2cc(Br)ccc2nc2c3ccccc3c(N3CCOCC3)nn12	> 100 µM	> 100 µM	> 100 µM	> 100 µM	> 100 µM	–	–	–	–	–
O=c1c2cc(Cl)ccc2nc2c3ccccc3c(N3CCOCC3)nn12	> 100 µM	> 100 µM	> 100 µM	> 100 µM	> 100 µM	–	–	–	–	–
CC[C@@]1(O)C(=O)OCc2c1cc1n(c2=O)Cc2cc3cc(O)ccc3nc2-1 [HYDROXYCAMPTOTHECIN]	29.2 µM	5.53 µM	15.2 µM	5.52 µM	4.91 µM	71.6%	–	–	–	–
O=c1c2ccccc2nc2c3ccccc3c(N3CCOCC3)nn12	> 100 µM	> 100 µM	> 100 µM	92.3 µM	> 100 µM	–	–	–	–	–

Compound	IC50 (HeLa)	IC50 (T-24 [1])	IC50 (MGC-803)	IC50 (HepG2 [2])	IC50 (NCI-H460)	inhibition in vivo at 6 mg/kg (HepG2 [3])	Activity [4]	Activity (T-24 [5])	Activity (T-24 [6])	Activity (Escherichia coli)
CN(C)CCNc1nn2c(=O)c3cc(Cl)ccc3nc2c2ccccc12	5.6 µM	3.46 µM	4.82 µM	4.89 µM	5.11 µM	–	–	–	–	–
CN(C)CCNc1nn2c(=O)c3cc(F)ccc3nc2c2ccccc12	7.92 µM	4.62 µM	6.6 µM	4.68 µM	7.49 µM	–	–	–	–	–
CN(C)CCCNc1nn2c(=O)c3cc(Cl)ccc3nc2c2ccccc12	15.7 µM	9.83 µM	13.9 µM	8.78 µM	10.5 µM	–	–	–	–	–
CN1CCN(c2nn3c(=O)c4ccccc4nc3c3ccccc23)CC1	50.4 µM	33.8 µM	44.5 µM	39.4 µM	31.4 µM	–	–	–	–	–
CN(C)CCCNc1nn2c(=O)c3ccccc3nc2c2ccccc12	20.2 µM	14.5 µM	10.7 µM	11.5 µM	17 µM	–	Dose-dependent effect	inactive	–	–
CCN(CC)CCNc1nn2c(=O)c3cc(Br)ccc3nc2c2ccccc12	8.81 µM	10.7 µM	7.26 µM	2.99 µM	5.06 µM	–	–	–	–	–
O=c1c2cc(Br)ccc2nc2c3ccccc3c(NCCCN3CCOCC3)nn12	17.4 µM	9.03 µM	7.21 µM	12.8 µM	15.1 µM	–	–	–	–	–
CCCCNc1nn2c(=O)c3cc(Br)ccc3nc2c2ccccc12	> 100 µM	> 100 µM	> 100 µM	> 100 µM	> 100 µM	–	–	–	–	–
CN(C)CCNc1nn2c(=O)c3ccccc3nc2c2ccccc12	13 µM	7.47 µM	8.71 µM	10.2 µM	12.1 µM	–	–	–	–	–
Cc1ccc2nc3c4ccccc4c(N4CCOCC4)nn3c(=O)c2c1	> 100 µM	> 100 µM	> 100 µM	> 100 µM	> 100 µM	–	–	–	–	–
O=c1c2cc(F)ccc2nc2c3ccccc3c(NCCCN3CCOCC3)nn12	60.6 µM	18.8 µM	79.1 µM	45.1 µM	52 µM	–	–	–	–	–
CCOC(=O)CCNc1nn2c(=O)c3cc(Br)ccc3nc2c2ccccc12	> 100 µM	> 100 µM	> 100 µM	> 100 µM	> 100 µM	–	–	–	–	–
COc1ccc(C2=N[C@H](c3ccc(Cl)cc3)[C@H](c3ccc(Cl)cc3)N2C(=O)N2CCNC(=O)C2)c(OC(C)C)c1	–	–	–	–	–	–	–	–	inactive	–
CN1CCN(c2nn3c(=O)c4cc(Cl)ccc4nc3c3ccccc23)CC1	> 100 µM	30.7 µM	66.1 µM	57.6 µM	70.4 µM	–	–	–	–	–
CC[n+]1c(-c2ccccc2)c2cc(N)ccc2c2ccc(N)cc21	–	–	–	–	–	–	–	–	–	Active
CCOC(=O)CNc1nn2c(=O)c3cc(Br)ccc3nc2c2ccccc12	> 100 µM	> 100 µM	> 100 µM	> 100 µM	> 100 µM	–	–	–	–	–
Cc1ccc2nc3c4ccccc4c(NCCCN(C)C)nn3c(=O)c2c1	13.6 µM	7.28 µM	5.24 µM	7.82 µM	9.7 µM	–	–	–	–	–
